From ChEMBL document CHEMBL1144684, “Evaluation of a series of naphthamides as potent, orally active vascular endothelial growth factor receptor-2 tyrosine kinase inhibitors” (J Med Chem, 2008)
pIC50: −log10 of the molar value. Calls of active or inactive are those of the source. No cut-off for these calls is given here.

Assays:
[1] = Clearance in mouse at 2 mg/kg, iv; assay type: ADME, organism-based; design: dose 2 mg/kg, route intravenous; settings: in vivo
Outline: (§1)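 Compound given iv and po as single doses; vehicles: mouse iv PEG 400, po OraPlus; dog iv DMSO, po 1% Tween-80/2% HPMC/97% water; cynomolgus iv propylene glycol, po suspension.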

[2] = Oral bioavailability in mouse at 10 mg/kg; assay type: ADME, organism-based; settings: in vivo
Outline: (§2)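 Oral suspension dosing; vehicles: mouse 10 mg/kg in OraPlus, dog 0.5 mg/kg in 1% Tween-80/2% HPMC/97% water, cynomolgus monkey 2 mg/kg.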

[3] = Tmax in dog at 0.5 mg/kg, po; assay type: ADME, organism-based, Canis lupus familiaris; design: dose 0.5 mg/kg, route oral; settings: in vivo; outline: as §2
[4] = Volume of distribution at steady state in dog at 0.5 mg/kg, iv; assay type: ADME, organism-based, Canis lupus familiaris; design: dose 0.5 mg/kg, route intravenous; settings: in vivo, read-out: Vdss
Outline: (§3)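 Intravenous dosing of male/unspecified animals per species; vehicles: mouse 2 mg/kg in Peg 400, dog 0.5 mg/kg in DMSO, cynomolgus monkey 0.5 mg/kg in propylene glycol. Parameters from plasma concentration–time data by noncompartmental analysis.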

[5] = Cmax in cynomolgus monkey at 2 mg/kg, po; assay type: ADME, organism-based, Macaca fascicularis; design: dose 2 mg/kg, route oral; settings: in vivo; outline: as §1
[6] = Volume of distribution at steady state in cynomolgus monkey at 0.5 mg/kg, iv; assay type: ADME, organism-based, Macaca fascicularis; design: dose 0.5 mg/kg, route intravenous; settings: in vivo, read-out: Vdss; outline: as §3
HT-29 = assay: Antitumor activity in human HT29 cell xenografted CD1 nu/nu mouse assessed as inhibition of tumor growth at 10 mg/kg, po qd for 14 days; assay type: functional; settings: HT-29, 336 h, read-out: TGI
Outline: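 Female CD-1 nu/nu mice, 4–8 weeks, implanted sc in hind flank with 1 × 10^7 HT29 (DMEM high glucose, 5% FBS) or Calu-6 (RPMI 1640, 10% FBS) cells; treatment began at 13–14 days (~300 mm3). Methanesulfonate salt given po qd in OraPlus for 14 days; caliper volumes twice weekly; n = 10/group; RMANOVA with Scheffé test.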

[7] = AUC (0 to 24 hrs) in human HT29 cell xenografted CD1 nu/nu mouse at 10 mg/kg, po qd; assay type: ADME, organism-based, HT-29; design: time < 24 hr, dose 10 mg/kg, route oral; settings: in vivo
[8] = Intrinsic clearance in rat liver microsomes at 1 uM; assay type: ADME, Microsome; settings: read-out: Stability
Outline: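 Human or rat liver microsomes (0.25 mg protein/mL) with 1 mM NADPH, 2 mM MgCl2 in 50 mM potassium phosphate pH 7.4 at 37 °C; compound 1 µM final. Sampled 0–40 min into acetonitrile, LC-MS/MS; ln % remaining vs time slope gives T1/2; CLint = (0.693/T1/2)/0.25 mg/mL.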

[9] = Clearance in Sprague-Dawley rat at 0.5 mg/kg, iv; assay type: ADME, organism-based; design: dose 0.5 mg/kg, route intravenous; settings: in vivo
Outline: (§4)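 Male Sprague–Dawley rats dosed iv via femoral vein as DMSO solution (1 or 0.5 mg/kg) or po by gavage as OraPlus suspension (pH 2.0–2.2 with methanesulfonic acid; 10 or 2 mg/kg). Serial jugular blood over 12–24 h; plasma acetonitrile precipitation, LC-MS/MS (MRM) with internal standard; noncompartmental parameters.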

Liver microsomes [10] = assay: Metabolic stability assessed as covalent binding in presence of NADPH and GSH in rat liver microsomes at 10 uM after 1 hr; assay type: ADME, Microsome
Outline: (§5)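 14C-labelled compound at 10 µM with human or rat liver microsomes (1 mg/mL) in 0.1 M potassium phosphate pH 7.4, with or without 1 mM NADPH and 1 mM glutathione, 60 min; quenched with ice-cold acetonitrile. Pellet washed with 80% methanol and ethanol/ether, solubilized, protein by BCA, radioactivity by scintillation counting.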

[11] = Cmax in Sprague-Dawley rat at 2 mg/kg, po; assay type: ADME, organism-based; design: dose 2 mg/kg, route oral; settings: in vivo; outline: as §4
[12] = Tmax in Sprague-Dawley rat at 2 mg/kg, po; assay type: ADME, organism-based; design: dose 2 mg/kg, route oral; settings: in vivo
Outline: (§6)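 Male Sprague–Dawley rats dosed iv at 0.5 mg/kg as DMSO solution or po at 2 mg/kg as suspension in 100% OraPlus. Serial jugular blood, plasma LC-MS/MS quantitation, noncompartmental analysis.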

[13] = Oral bioavailability in Sprague-Dawley rat at 2 mg/kg; assay type: ADME, organism-based; settings: in vivo; outline: as §6
[14] = Aqueous solubility in 0.01 N Hcl; assay type: physicochemical
[15] = target: Vascular endothelial growth factor receptor 1 (Homo sapiens, UniProt P17948); assay: Inhibition of human VEGFR1
Vascular endothelial growth factor receptor 1, sequence (P17948 whole entry): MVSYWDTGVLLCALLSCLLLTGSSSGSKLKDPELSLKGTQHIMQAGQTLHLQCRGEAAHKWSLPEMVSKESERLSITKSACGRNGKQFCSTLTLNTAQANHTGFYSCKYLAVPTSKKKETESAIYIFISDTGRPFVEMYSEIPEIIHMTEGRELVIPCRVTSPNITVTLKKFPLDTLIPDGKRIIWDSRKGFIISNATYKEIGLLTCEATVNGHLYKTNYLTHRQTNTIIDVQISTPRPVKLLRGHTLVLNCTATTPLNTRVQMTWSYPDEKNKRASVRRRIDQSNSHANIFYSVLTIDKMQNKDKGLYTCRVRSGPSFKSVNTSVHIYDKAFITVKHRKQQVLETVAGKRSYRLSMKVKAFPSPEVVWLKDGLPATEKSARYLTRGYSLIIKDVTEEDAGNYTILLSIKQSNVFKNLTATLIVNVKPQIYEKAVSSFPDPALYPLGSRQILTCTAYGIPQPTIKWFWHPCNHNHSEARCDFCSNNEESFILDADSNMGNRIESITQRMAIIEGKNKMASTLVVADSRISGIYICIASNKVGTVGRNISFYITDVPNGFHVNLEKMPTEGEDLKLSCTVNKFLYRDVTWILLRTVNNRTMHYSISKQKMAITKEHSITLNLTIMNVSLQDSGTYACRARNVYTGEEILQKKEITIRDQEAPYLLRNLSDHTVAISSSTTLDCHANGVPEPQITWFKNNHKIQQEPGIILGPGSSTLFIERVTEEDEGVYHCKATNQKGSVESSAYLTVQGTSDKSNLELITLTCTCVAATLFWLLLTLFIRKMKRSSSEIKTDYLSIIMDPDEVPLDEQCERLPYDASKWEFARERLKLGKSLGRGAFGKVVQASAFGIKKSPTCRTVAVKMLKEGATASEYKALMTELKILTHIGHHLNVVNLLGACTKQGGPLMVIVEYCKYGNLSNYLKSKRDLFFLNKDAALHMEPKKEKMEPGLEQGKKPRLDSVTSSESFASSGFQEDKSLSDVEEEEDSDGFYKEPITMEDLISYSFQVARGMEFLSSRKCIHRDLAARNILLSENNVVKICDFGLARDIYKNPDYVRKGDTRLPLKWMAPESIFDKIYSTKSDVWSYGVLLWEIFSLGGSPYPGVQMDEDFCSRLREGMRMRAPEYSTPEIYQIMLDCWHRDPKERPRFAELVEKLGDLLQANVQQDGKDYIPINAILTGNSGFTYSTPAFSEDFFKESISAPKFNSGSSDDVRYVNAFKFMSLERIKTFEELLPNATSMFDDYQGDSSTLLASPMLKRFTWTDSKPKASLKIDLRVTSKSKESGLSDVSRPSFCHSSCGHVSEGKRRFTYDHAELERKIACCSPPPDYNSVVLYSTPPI

[16] = target: Macrophage colony-stimulating factor 1 receptor (Homo sapiens) (UniProt P07333); assay: Inhibition of c-fms
Macrophage colony-stimulating factor 1 receptor (Homo sapiens), sequence (P07333 whole entry): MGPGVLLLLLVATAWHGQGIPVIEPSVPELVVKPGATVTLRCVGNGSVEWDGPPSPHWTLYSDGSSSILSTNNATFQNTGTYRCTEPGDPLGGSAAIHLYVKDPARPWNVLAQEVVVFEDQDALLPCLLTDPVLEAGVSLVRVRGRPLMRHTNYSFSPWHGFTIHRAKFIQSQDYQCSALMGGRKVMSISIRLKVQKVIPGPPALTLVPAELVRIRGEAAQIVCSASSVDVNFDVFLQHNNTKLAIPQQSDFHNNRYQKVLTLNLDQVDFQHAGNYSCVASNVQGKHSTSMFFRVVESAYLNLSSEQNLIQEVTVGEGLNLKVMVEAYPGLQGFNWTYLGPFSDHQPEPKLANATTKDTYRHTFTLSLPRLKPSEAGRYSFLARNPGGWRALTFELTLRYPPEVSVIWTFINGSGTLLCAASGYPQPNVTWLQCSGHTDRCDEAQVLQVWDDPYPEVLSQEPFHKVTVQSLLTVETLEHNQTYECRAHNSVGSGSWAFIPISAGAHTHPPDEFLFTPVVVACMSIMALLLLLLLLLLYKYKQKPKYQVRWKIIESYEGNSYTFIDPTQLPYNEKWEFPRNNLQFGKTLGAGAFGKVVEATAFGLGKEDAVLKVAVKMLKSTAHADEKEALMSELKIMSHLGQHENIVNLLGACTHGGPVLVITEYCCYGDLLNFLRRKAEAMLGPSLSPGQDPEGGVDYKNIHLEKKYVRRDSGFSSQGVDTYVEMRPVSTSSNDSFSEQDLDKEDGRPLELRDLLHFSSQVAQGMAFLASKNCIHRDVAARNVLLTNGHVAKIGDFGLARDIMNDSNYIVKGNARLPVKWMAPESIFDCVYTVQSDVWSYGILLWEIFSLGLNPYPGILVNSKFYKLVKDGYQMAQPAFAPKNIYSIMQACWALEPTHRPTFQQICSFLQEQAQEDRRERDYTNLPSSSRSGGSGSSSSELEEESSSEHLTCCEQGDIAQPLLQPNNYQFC

[17] = target: Receptor-type tyrosine-protein kinase FLT3 (Homo sapiens) (UniProt P36888); assay: Inhibition of Flt3
Receptor-type tyrosine-protein kinase FLT3 (Homo sapiens), sequence (P36888 whole entry): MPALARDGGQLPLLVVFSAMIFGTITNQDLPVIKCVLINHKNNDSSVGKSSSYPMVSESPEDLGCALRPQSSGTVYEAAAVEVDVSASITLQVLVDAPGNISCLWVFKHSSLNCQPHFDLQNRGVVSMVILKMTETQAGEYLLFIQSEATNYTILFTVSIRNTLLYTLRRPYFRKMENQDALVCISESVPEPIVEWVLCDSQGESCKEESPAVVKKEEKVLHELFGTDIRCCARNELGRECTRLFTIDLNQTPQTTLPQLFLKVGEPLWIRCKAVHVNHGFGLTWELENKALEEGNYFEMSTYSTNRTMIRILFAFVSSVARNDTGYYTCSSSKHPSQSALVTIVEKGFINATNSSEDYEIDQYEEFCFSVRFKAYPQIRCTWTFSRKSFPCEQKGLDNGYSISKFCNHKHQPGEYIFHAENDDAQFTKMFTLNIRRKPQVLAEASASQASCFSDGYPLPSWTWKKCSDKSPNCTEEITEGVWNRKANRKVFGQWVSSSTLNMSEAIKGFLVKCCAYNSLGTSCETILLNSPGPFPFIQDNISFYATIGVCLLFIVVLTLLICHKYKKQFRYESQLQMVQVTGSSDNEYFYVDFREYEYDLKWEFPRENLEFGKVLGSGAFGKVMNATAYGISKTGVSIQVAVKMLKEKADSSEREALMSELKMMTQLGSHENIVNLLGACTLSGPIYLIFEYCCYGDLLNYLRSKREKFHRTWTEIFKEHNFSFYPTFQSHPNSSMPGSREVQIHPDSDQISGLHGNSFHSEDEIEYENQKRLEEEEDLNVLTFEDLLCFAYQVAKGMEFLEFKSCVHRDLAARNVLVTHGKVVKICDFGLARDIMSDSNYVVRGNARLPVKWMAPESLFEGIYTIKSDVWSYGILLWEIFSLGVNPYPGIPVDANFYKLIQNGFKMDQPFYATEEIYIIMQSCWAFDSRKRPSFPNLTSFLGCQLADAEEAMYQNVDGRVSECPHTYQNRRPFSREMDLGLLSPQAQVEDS

[18] = target: Tyrosine-protein kinase Lyn (Homo sapiens, UniProt P07948); assay: Inhibition of Lyn
Tyrosine-protein kinase Lyn, sequence (P07948 whole entry): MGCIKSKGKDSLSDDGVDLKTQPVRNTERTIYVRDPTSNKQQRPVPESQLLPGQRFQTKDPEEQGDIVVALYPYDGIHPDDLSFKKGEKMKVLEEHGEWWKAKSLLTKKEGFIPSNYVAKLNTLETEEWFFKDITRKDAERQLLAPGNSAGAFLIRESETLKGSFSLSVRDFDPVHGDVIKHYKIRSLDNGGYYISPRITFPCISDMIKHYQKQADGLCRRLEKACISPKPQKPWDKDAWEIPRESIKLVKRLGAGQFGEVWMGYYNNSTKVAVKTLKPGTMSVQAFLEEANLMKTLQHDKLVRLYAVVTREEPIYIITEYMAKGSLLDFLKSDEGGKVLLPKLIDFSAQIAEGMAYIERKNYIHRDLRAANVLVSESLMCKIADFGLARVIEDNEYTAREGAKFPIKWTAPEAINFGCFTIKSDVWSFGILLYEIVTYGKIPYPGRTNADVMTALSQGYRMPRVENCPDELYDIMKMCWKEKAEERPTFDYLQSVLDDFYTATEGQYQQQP

Rattus norvegicus = assay: Inhibition of VEGF-induced angiogenesis in VEGF-soaked disk implanted in Sprague-Dawley rat cornea assessed as number of blood vessels intersecting the midpoint between disk and limbus after 7 days; assay type: functional; settings: 168 h
Liver microsomes [19] = assay: Metabolic stability assessed as covalent binding in absence of NADPH in human liver microsomes at 10 uM after 1 hr; assay type: ADME, Microsome; outline: as §5
Angiopoietin-1 receptor = Angiopoietin-1 receptor (Homo sapiens, UniProt Q02763); assay: Inhibition of Tie2
[20] = target: Tyrosine-protein kinase Lck (Homo sapiens, UniProt P06239); assay: Inhibition of Lck
Aurora kinase A = target: T1, Aurora kinase A (Homo sapiens, UniProt O14965); assay: Inhibition of Aurora A
T1 sequence (O14965 whole entry): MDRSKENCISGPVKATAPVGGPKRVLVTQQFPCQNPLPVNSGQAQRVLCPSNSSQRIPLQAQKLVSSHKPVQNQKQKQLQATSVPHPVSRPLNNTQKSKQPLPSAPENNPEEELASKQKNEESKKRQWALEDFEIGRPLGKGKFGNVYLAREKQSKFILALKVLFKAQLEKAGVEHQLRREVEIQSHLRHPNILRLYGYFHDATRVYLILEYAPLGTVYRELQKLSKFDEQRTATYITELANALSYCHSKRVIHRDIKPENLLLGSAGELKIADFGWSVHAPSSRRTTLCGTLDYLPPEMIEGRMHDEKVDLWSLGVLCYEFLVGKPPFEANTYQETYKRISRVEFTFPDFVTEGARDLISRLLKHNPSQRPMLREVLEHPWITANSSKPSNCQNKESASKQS

Aurora kinase B = Aurora kinase B (Homo sapiens, UniProt Q96GD4); assay: Inhibition of Aurora B
HUVEC = assay: Inhibition of bFGF-induced proliferation of HUVEC; assay type: functional, cell-based; settings: Homo sapiens
Outline: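 HUVEC seeded at 3000/well in DMEM with 10% FBS, 22 h; 2 h preincubation with serial compound dilutions, then 50 ng/mL VEGF or 20 ng/mL bFGF for 72 h at 37 °C. Freeze–thaw, CyQuant DNA dye read-out; IC50 by four-parameter logistic fit, averaged over ≥2 experiments.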

[21] = target: Tyrosine-protein kinase ABL1 (Homo sapiens, UniProt P00519)
Tyrosine-protein kinase ABL1, sequence (P00519 whole entry): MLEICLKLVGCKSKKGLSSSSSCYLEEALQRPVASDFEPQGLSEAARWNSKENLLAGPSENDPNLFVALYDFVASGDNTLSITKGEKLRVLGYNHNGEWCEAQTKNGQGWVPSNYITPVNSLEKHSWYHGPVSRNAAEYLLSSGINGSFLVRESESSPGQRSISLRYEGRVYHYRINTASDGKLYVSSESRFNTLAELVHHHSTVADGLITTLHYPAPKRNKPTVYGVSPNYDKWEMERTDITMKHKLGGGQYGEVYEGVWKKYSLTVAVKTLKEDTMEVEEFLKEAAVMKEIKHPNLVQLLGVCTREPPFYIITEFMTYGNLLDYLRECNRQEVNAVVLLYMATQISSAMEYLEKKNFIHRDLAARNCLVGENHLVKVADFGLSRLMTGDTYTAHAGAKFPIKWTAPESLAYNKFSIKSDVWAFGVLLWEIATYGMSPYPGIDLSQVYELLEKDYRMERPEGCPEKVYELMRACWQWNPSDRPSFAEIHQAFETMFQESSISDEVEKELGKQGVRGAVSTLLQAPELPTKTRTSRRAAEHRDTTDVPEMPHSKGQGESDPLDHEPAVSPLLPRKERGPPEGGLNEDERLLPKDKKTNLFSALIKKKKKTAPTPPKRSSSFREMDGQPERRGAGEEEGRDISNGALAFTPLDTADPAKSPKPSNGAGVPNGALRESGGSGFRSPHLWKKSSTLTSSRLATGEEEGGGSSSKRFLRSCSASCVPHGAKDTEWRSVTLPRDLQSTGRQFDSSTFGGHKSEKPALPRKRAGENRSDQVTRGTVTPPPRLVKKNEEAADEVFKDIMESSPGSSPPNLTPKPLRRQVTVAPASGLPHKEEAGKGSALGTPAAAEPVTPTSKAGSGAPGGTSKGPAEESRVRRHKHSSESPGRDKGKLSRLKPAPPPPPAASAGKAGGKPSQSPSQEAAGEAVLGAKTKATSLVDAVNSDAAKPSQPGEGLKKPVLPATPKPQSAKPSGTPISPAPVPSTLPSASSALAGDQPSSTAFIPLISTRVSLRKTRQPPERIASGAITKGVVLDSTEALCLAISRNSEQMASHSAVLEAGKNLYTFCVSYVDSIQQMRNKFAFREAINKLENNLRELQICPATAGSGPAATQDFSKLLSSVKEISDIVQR

[22] = target: Vascular endothelial growth factor receptor 2 (Homo sapiens, UniProt P35968)
Calu-6 (Homo sapiens) = assay: Antitumor activity in human Calu6 cell xenografted CD1 nu/nu mouse assessed as inhibition of tumor growth at 20 mg/kg, po qd for 14 days; settings: Calu-6, po, 336 h, read-out: TGI

Structure (SMILES): COc1cc2nccc(Oc3ccc4c(C(N)=O)cccc4c3)c2cc1OC
- clearance [1]: 42.4 mL/min/kg
- bioavailability [2]: 39%
- Tmax [3]: 0.75 h
- Vd [4]: 1.86 L/kg
- Cmax [5]: 1050 ng/mL
- Vd [6]: 6.82 L/kg
- inhibition in vivo at 10 mg/kg (HT-29): 85%
- AUC at 24 h [7]: 3.9 µM·h
- microsomal CLint at 1 µM [8]: 32 µL/min/mg
- clearance [9]: 3.73 mL/min/kg
- Stability (Liver microsomes [10]): 3.2 pmol/mg/h
- Cmax [11]: 1690 ng/mL
- Tmax [12]: 1.6 h
- bioavailability [13]: 96%
- solubility [14]: > 200 µg/mL
- Activity [15]: Active
- Activity [16]: Active
- Activity [17]: inactive
- pIC50 [18]: 7.06
- ED50 (Rattus norvegicus): 0.04 mg/kg
- Stability (Liver microsomes [19]): 14 pmol/mg/h
- pIC50 (Angiopoietin-1 receptor): 4.60
- pIC50 [20]: 6.52
- pIC50 (Aurora kinase A): 5.30
- pIC50 (Aurora kinase B): 6.66
- pIC50 (HUVEC): 6.64
- pIC50 [21]: 6.96
- pIC50 [22]: 9.05
- inhibition in vivo at 20 mg/kg (Calu-6 (Homo sapiens)): 85%
